This is an account of results in ChEMBL document CHEMBL1125479, “Methoxytetrahydropyrans. A new series of selective and orally potent 5-lipoxygenase inhibitors” (J Med Chem, 1992).

Each structure is given as a SMILES string. Several values for one entry are separate records, joined by “and”; a condition that tells them apart may be missing. Equal entries are not always repeated.

Data set [1] concerns the target T1, Polyunsaturated fatty acid 5-lipoxygenase (Homo sapiens, UniProt P09917).
T1 sequence (P09917 whole entry): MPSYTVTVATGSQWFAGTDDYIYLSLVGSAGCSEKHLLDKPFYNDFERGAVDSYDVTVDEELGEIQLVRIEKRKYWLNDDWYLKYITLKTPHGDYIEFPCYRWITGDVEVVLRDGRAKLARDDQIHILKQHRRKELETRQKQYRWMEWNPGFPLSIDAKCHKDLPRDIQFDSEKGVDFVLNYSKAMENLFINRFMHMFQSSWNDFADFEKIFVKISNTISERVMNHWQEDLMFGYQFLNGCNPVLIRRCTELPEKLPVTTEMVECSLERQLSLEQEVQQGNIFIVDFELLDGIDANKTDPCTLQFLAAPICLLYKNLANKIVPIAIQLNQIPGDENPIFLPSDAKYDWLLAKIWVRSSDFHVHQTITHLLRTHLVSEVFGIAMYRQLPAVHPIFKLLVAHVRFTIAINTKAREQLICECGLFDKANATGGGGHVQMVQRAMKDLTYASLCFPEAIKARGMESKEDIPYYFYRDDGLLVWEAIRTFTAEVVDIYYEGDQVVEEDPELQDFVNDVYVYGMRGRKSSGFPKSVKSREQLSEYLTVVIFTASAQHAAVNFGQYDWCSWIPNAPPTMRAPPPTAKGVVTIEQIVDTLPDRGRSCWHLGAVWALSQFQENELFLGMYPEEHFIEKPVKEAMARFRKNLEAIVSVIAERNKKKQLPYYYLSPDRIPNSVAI
Briefly: In vitro inhibition of leukotriene B4 synthesis in human whole blood by inhibiting 5-lipoxygenase. It is filed as tissue-based. Summed up:
(§1)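 Heparinized human whole blood preincubated with compound, then stimulated with calcium ionophore A23187; LTB4 (5-LPO product) and TxB2 (cyclooxygenase product) generation measured.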

The test system of data set [2] is Rattus norvegicus. The data set can be described thus: Ex vivo potency in for eicosanoid generation in inflammatory exudate of rat 3 hr after peroral administration. It is filed as functional. To be noted: po. The essentials: (§2)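 Male Alderley Park rats (130-150 g) given a subcutaneous air pouch (20 mL sterile air under halothane, reinflated with 10 mL 3 days later). After a further 3 days, oral dosing (DMSO solution in 0.5% HPMC/0.1% polysorbate 80, 1 mL/kg) or vehicle, then 1 mL of 1% zymosan in saline into the pouch.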

The species named for data set [3] is Homo sapiens. The data set can be described thus: In vitro inhibition of leukotriene B4 in human whole blood. It is filed as functional. Summed up: as §1
Data set [4] in a line: Logarithm of partition coefficient was determined. It is filed as physicochemical. The conditions noted are these: octanol/water.
In data set [5] the test system is Rattus norvegicus. The data set can be described thus: Ex vivo potency in rat blood for eicosanoid generation 1 hr after peroral administration. It counts as functional. The conditions noted are these: po. Summed up:
(§3)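 Rats dosed orally (1 mL/kg) with compound dissolved in DMSO and suspended in 0.5% (hydroxypropyl)methylcellulose with 0.1% polysorbate 80; controls got vehicle.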

The nature of data set [6]: Aqueous solubility was determined. The conditions noted are these: buffer. It is filed as physicochemical.
For data set [7], the system named is Rattus norvegicus. Briefly: Ex vivo potency in rat blood for eicosanoid generation 3 hr after peroral administration. It is filed as functional. To be noted: po. The essentials: as §3
For data set [8], the target named is T1, Polyunsaturated fatty acid 5-lipoxygenase. The data set can be described thus: In vitro inhibition of leukotriene B4 synthesis in human whole blood by inhibiting 5-LPO (5-lipoxygenase). It counts as tissue-based. The essentials: as §1
For data set [9], the system named is Rattus norvegicus. Briefly: Compound was tested for the generation of eicosanoid in inflammatory exudate after 3 hr peroral administration. It counts as functional. To be noted: po. The essentials:
as §2

Data set [10] relates to Rattus norvegicus. The data set can be described thus: Ex vivo potency against rat blood after 1 hr peroral administration. It counts as functional. To be noted: po, 3 h, in the assay text read “after 3 hr” for “after 1 hr”. Summed up: as §3
The species named for data set [11] is Mus musculus. Briefly: In vitro inhibitory activity against leukotriene synthesis in mouse macrophages. It is filed as functional.
Data set [12] concerns Rattus norvegicus. The data set can be described thus: Ex vivo potency against rat blood after 3 hr peroral administration. It counts as functional. The conditions noted are these: po. Summed up:
as §3

Data set [13] can be described thus: In vitro inhibition of thromboxane B2 in human whole blood Value. It counts as tissue-based. Summed up:
as §1

Regarding `CCC(OC)(c1ccc(OCc2ccc3ccccc3c2)cc1)c1nccs1` (stereo not given), it took 40000 nM to reach half-maximal inhibition in data set [1] (IC50).

The compound `COC1(c2cc(F)cc(OCc3ccc4c(c3)oc(=O)n4C)c2)CCOCC1` gave an IC50 in data set [1] of 200 nM. For the same compound, the ED50 in [2] was > 1.5 mg/kg.

Regarding `COC1(c2cccc(OCc3ccc4ccccc4c3)c2)CCCOC1` (stereo not given), the concentration for half-maximal inhibition (IC50) turned out to be 1700 nM in data set [1] and 2800 nM in [3].

Consider `COC1(c2cc(F)cc(OCc3ccc4nccnc4c3)c2)CCOCC1`, for which the “delta Log P” value in [4] is on record as -1.8. The ED50 in data set [2] and in [5] was 30 mg/kg throughout. Besides, the “Delta logS” value in [6] was 1.8.

With `COC1(c2cc(F)cc(OCc3ccc4c(c3)n(C)c(=O)n4C)c2)CCOCC1`, the IC50 in data set [1] was 80 nM. Besides, the “delta Log P” value in [4] was -1.7. For the same compound, the ED50 in data set [2] was determined as 1.5 mg/kg. Moreover, in data set [6], the “Delta logS” value came out at 1.

Turning to `COC1(c2cccc(OCc3ccc4ccccc4c3)c2)CCCCOC1` (stereo not given), the IC50 in data set [1] amounted to 2500 nM.

In the case of `COC1(c2cccc(OCC#Cc3ccccc3)c2)CCOCC1`, the IC50 in data set [1] is 70 nM.

Take `COC1(c2cccc(OCc3ccc4c(ccc(=O)n4C)c3)c2)CCOCC1`: the “delta Log P” value in data set [4] is on record as -2. Also, the ED50 in [2] was 3 mg/kg; in data set [7], 1.5 mg/kg. In addition, in data set [6], the “Delta logS” value was determined as 1.8.

With `CCC(OC)(c1cccc(OCC#Cc2ccccc2)c1)c1nccs1` (stereo not given), in [1], the 50% inhibitory concentration (IC50) is 900 nM and 1000 nM.

The compound `COC1(c2cccc(OCc3ccc4ccc(=O)n(C)c4c3)c2)CCOCC1` showed an IC50 in data set [1] of 200 nM. In addition, the ED50 in data set [7] was > 3 mg/kg.

Consider `COC1(c2cc(F)cc(OCc3ccc4c(c3)sc(=O)n4C)c2)CCOCC1`, for which half-maximal inhibition in data set [1] (IC50) was put at 40 nM. For the same compound, in data set [4], the “delta Log P” value is -1.2. The compound also showed an ED50 in [2] of 1.5 mg/kg. The “Delta logS” value in data set [6] is on record as 0.8.

Compound `COC1(c2cccc(OCc3ccc4ccccc4c3)c2)CCCOCC1` (stereo not given) had an IC50 in [1] of 200 nM.

In [1], `COC1(c2cccc(OCC#Cc3ccccn3)c2)CCOCC1` yielded an IC50 of 400 nM. Also, the ED50 in [5] was determined as 100 mg/kg.

For `COC1(c2cccc(OCc3cccc4c3ccc(=O)n4C)c2)CCOCC1`, the midpoint of inhibition in data set [1], the IC50, lay at 1300 nM. Also, in data set [7], the 50% effective dose (ED50) is > 3 mg/kg.

For the compound `CC(C)c1ccc2c(c1)c(SC(C)(C)C)c(CC(C)(C)C(=O)[O-])n2Cc1ccc(Cl)cc1.[Na+]`, 1100 nM corresponded to half-maximal inhibition in data set [8] (IC50). In addition, the ED50 in data set [9] came out at 2 mg/kg; in data set [10], 3 mg/kg.

In the case of `COC1(c2cccc(OCc3ccc4ccccc4c3)c2)CC[S+]([O-])CC1` (stereo not given), the IC50 in [1] turned out to be 4200 nM.

For `COC1(c2cccc(OCc3ccc4ccccc4c3)c2)CCSCC1`, the IC50 in data set [1] and in [3] was 400 nM throughout.

In the case of `COC1(c2cccc(OCc3ccc4ccccc4c3)c2)CCN(C)CC1`, the IC50 in data set [1] is > 40000 nM.

As for `COC(C)(c1cccc(OCc2ccc3ccccc3c2)c1)c1nccs1` (stereo not given), the IC50 in data set [1] was 500 nM.

In turn, `COC1(c2cccc(OCc3ccc4ccccc4c3)c2)CCC(=O)CC1` displayed an IC50 in data set [1] of 3400 nM.

As for `COC1(c2cc(F)cc(OCc3cc4ccccc4n(C)c3=O)c2)CCOCC1`, inhibition in data set [1] was half-maximal at 400 nM (IC50). In addition, in data set [2], the ED50 is > 1.5 mg/kg.

In data set [3], `COC(C)(c1nccs1)c1cccc(OCc2ccc3ccccc3c2)c1C` (stereo not given) had an IC50 of 1000 nM.

Take `COC1(c2ccc(OCc3ccc4ccccc4c3)cc2)CCOCC1`: in data set [1], it took 19000 nM to reach half-maximal inhibition (IC50).

With `COC1(c2cccc(OCc3ccc4ccccc4c3)c2)CCS(=O)(=O)CC1`, the IC50 in [1] came to 10600 nM.

In data set [1], `CCOC(C)=O.COC1(c2cc(F)cc(OCc3ncc4ccccc4n3)c2)CCOCC1` registered an IC50 of 200 nM. In addition, the “delta Log P” value in data set [4] is on record as -1.9. Also, in data set [5], the ED50 is > 10 mg/kg. The Delta logS in [6] worked out at 1.9.

Take `COC1(c2cccc(OCc3ccc4ccccc4c3)c2C)CCOCC1`: it took 600 nM to reach half-maximal inhibition in data set [1] (IC50).

`COC1(c2cc(OCc3ccc4ccccc4c3)ccc2C)CCOCC1`: the IC50 in data set [1] is 40000 nM.

For `COC1(c2cccc(OCc3ccc4ccccc4c3)c2)CCCCC1`, in data set [1], the IC50 came out at 2600 nM.

In data set [1], `COC1(c2cccc(OCc3ccc4ccccc4c3)c2)CCOC1` (stereo not given) yielded an IC50 of 700 nM.

In turn, `COC1(c2cc(F)cc(OCc3ccc4nc(O)ccc4c3)c2)CCOCC1` showed an IC50 in data set [1] of 600 nM. Also, the median effective dose (ED50) in [7] is > 3 mg/kg.

For `COC1(c2cccc(OCc3ccc4ccccc4c3)c2)CCOCC1`, the IC50 in data set [1] is 70 nM; in [11], 0.5 nM. In addition, the figures for the 50% effective dose (ED50) in [2], in [5] and in data set [7] were 10 mg/kg, 5 mg/kg and 10 mg/kg, respectively.

Regarding `COC1(c2cc(F)cc(OCc3ccc4c(=O)n(C)ccc4c3)c2)CCOCC1`, in [1], it took 200 nM to reach half-maximal inhibition (IC50). Further, the ED50 in data set [2] is > 1.5 mg/kg.

`COC1(c2cc(F)cc(OCc3ccc4c(c3)C(C)(C)C(=O)N4C)c2)CCOCC1` showed an IC50 in [1] of 80 nM. In data set [2], the ED50 was > 1.5 mg/kg.

As for `CCOC(C)=O.COC1(c2cc(F)cc(OCc3cc4ccccc4nc3O)c2)CCOCC1`, the ED50 in data set [5] is > 100 mg/kg.

As to `COC1(c2cccc(OCc3ccc4ccccc4c3)c2)COC1`, the IC50 in data set [1] worked out at 2500 nM.

As for `COC1(c2cc(F)cc(OCc3ccc4oc(=O)ccc4c3)c2)CCOCC1`, in [8], the IC50 worked out at 300 nM. In addition, the ED50 in [12] was > 3 mg/kg.

The compound `COC1(c2cc(F)cc(OCc3ccc4ncncc4c3)c2)CCOCC1` registered an IC50 in data set [1] of 200 nM. Besides, the “delta Log P” value in data set [4] is recorded as -2.1. Moreover, in data set [5], the ED50 was > 100 mg/kg. The “Delta logS” value in [6] amounted to 1.5.

`COC1(c2cc(F)cc(OCc3ccc4c(c3)ncc(=O)n4C)c2)CCOCC1` returned an IC50 in data set [1] of 50 nM. Moreover, in data set [4], the “delta Log P” value is -2.3. Also, in [2], it took a dose of 1.5 mg/kg to reach the 50% effect level (ED50). In addition, the “Delta logS” value in data set [6] is 1.8.

With `COC1(c2cc(F)cc(OCc3ccc4c(ccc(=O)n4C)c3)c2)CCOCC1` [ZD-2138], the IC50 was 20 nM in data set [1] and > 500000 nM in data set [13]. In addition, the “delta Log P” value in [4] is given as -1.7. The figures for the ED50 in [2], in data set [5] and in data set [7] were 0.3 mg/kg, 1 mg/kg and 0.9 mg/kg, respectively. Also, the “Delta logS” value in data set [6] was found to be 0.9.

Turning to `CC(c1cc2ccccc2s1)N(O)C(N)=O` (stereo not given) [ZILEUTON], in data set [2], the 50% effect level (ED50) was put at a dose of 3 mg/kg. This compound also yielded an IC50 in data set [13] of 40000 nM.
